GalR3 antag = GalR3 antagonists in HEK293 cells, primary screen, cell-based, fluorescence readout; HEK293 GalR3-CNG cAMP membrane potential fluorescence; galR3 body fused to GalR1 C-terminus; inhibition, % at 3 µM; actives 0.44% (n = 360,000); Galanin receptor type 3 (Homo sapiens), O60755;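 active = inhibition above the screen-wide average plus 3 SD, cut at about 13% in these data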;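 note: forskolin and galanin both at EC90 stimulate the cells; cAMP rise reported by CNG channel membrane potential dye signal; 0% = forskolin plus galanin with DMSO and 100% = forskolin alone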
Target sequence (O60755 1-299 limits assumed): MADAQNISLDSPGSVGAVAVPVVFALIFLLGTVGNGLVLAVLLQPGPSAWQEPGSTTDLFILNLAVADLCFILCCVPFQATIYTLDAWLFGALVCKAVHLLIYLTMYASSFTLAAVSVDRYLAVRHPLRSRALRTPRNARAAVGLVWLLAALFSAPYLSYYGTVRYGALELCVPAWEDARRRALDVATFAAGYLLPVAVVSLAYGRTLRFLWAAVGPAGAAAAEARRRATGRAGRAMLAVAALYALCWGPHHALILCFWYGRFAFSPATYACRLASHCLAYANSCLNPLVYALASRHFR
OX1R antag-1 = OX1R (HCRTR1) antagonists, primary screen, fluorescence, CHO/OX1R cells, Fluo-8 calcium, orexin A; Orexin/Hypocretin receptor type 1 (Homo sapiens), O43613; Fluo-8 calcium fluorescence; inhibition, % at 5 µM; actives 0.43% (n = 330,000);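 active = inhibition above its plate's threshold, mean inhibition of all tested compounds on the plate plus 3 SD, cut at about 37% in these data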;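 note: 0% = orexin A challenge wells and 100% = SB-334867-A antagonist wells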
CHO parental Ca = ATP-evoked calcium signal inhibitors, parental CHO, primary screen, counter-screen for OX1R antagonist project, cell-based, fluorescence, Fluo-8 calcium dye. parental CHO-K1, ATP-induced calcium, Fluo-8 fluorescence. inhibition, % at 5.6 µM. actives 0.63% (n = 330,000). AID 463079, 2010;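 active = inhibition above that plate's mean sample inhibition plus 3 SD, cut at about 26% in these data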;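 note: 0% = ATP-challenged DMSO wells and 100% = DMSO wells without ATP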
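Material: parental CHO cells / Compound: single nominal dose of 5.6 µM per compound / Signal: Fluo-8 fluorescence / Replicates: singlicate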
GPR7 antag = GPR7 receptor antagonists, primary screen, cell-based, fluorescence, single concentration | GPR7-expressing cells, fluorescence antagonist assay | inhibition, % at 4.4 µM | Neuropeptides B/W receptor type 1 (Homo sapiens), P48145 | actives 1.1% (n = 290,000); in the data active = inhibition above about 16%, passing the limit was not always enough;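 note: cells stimulated with the agonist NPW; 0% = agonist with vehicle and 100% = vehicle without agonist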
Target sequence (P48145 whole entry, looked up): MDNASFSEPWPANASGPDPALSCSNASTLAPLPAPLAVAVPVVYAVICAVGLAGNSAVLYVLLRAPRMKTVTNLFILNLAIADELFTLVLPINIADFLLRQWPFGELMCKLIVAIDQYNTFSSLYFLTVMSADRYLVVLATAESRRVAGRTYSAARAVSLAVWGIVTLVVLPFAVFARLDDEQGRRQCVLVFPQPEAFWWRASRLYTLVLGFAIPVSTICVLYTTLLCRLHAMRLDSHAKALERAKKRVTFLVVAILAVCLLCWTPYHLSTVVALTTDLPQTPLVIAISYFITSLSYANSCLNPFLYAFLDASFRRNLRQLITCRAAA
OX1R antag-2 = antagonists of human orexin 1 receptor (OX1R) | AID 485270, 2010 | actives 1.8% (n = 330,000) | inhibition, % at 6.6 µM | OX1R-expressing cells, FRET antagonist read-out | Orexin/Hypocretin receptor type 1 (Homo sapiens), O43613; in the data active = inhibition mostly above about 38%, no sharp cut-off; inactive = mostly below about 40%;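 note: 0% = agonist challenge alone and 100% = reference antagonist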
GalR3 conf = GalR3 antagonist hit confirmation, cell-based, fluorescence, triplicate; shares compounds with GalR3 antag; HEK293 GalR3 CNG cAMP biosensor, membrane potential fluorescence; galR3 fused to GalR1 carboxy tail; challenged with forskolin and galanin at EC90; inhibition, % at 3 µM; actives 59% (n = 1,600); AID 652245, 2013;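 active = inhibition above the primary screen's cutoff, the mean inhibition of all screened compounds plus 3 SD, cut at about 13% in these data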;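 note: 0% = forskolin plus galanin and 100% = forskolin alone with DMSO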
HEK-CNG parental = nonspecific cAMP agonists in parental HEK-CNG cells, counter-screen for GalR3 antagonist project, cell-based, fluorescence, high throughput; shares compounds with GalR3 antag; HEK293-CNG parental cells, cAMP membrane potential fluorescence; normalised: DMSO wells 0%, forskolin wells 100%; AID 652268, 2013; actives 10% (n = 1,600); activation, % at 3 µM; in the data active = activation above about 1.3%
An asterisk follows results filed as active; / = no result shown. In the library only some 3.1% were active in any assay of this set; here they are far more common.

SMILES	GalR3 antag	OX1R antag-1	CHO parental Ca	GPR7 antag	OX1R antag-2	GalR3 conf	HEK-CNG parental
COc1ccc(S(=O)(=O)Cc2ccc(C(=O)NCCCN3CCc4ccccc4C3)o2)cc1	8	-41	-26	-12	8	/	/
COC(=O)[C@]12CCCCC=C1N(Cc1ccco1)C(=O)[C@H](CC(=O)NCc1ccc(OC)c(OC)c1)C2	-6	/	/	/	/	/	/
Cc1[nH]c2ccc(C(=O)NCCCN3CCN(C)CC3)cc2c1C	15*	-10	-7	-5	8	-4	0
N#Cc1cc(C(=O)c2ccccc2O)cn(-c2nccs2)c1=O	-3	40	31	13	8	/	/
O=C(N[C@H](Cc1ccccc1)C(=O)NCCN1CCOCC1)[C@H]1O[C@@H](n2ccc(=O)[nH]c2=O)[C@H](O)[C@@H]1O	-8	/	/	/	/	/	/
CC1CCCCC1NC(=O)CCS(=O)(=O)c1ccc(Cl)cc1 (configuration not stated)	-8	-20	-9	/	3	/	/
COc1ccc(CCNC(=O)CSc2ccc(-c3ccco3)nn2)cc1	13*	-18	-16	-4	24	6	0
CCCn1c(SCc2ccc(Cl)cc2)nc2c1c(=O)[nH]c(=O)n2C	14*	-9	-25	-14	18	32*	1.3*
O=C(COn1nnc2ccc(C(F)(F)F)cc21)Nc1c(Cl)cccc1Cl	15*	-48	-26	-13	20	6	0
CC(=O)Nc1cccc(NC=C(C#N)C#N)c1	15*	-19	1	-9	15	-5	0
COc1cc(C2Nc3ccc4ncccc4c3C3=C2C(=O)CCC3)cc(OC)c1O (configuration not stated)	13*	-14	-9	-1	68*	6	0
O=C(NCc1ccccc1)c1cc(C2COCCN2C(=O)c2cccs2)on1 (configuration not stated)	-1	/	/	/	/	/	/
Cc1cc(Br)cn2c(Cc3ccccc3C(F)(F)F)c(-c3ccco3)nc12	18*	/	/	/	/	45*	1
Cn1c(N)c(C(=O)CNC2CCCCC2)c(=O)n(C)c1=O	-3	-2	2	/	2	/	/
NS(=O)(=O)c1ccc(CCNC(=O)CSc2nc3ccsc3c(=O)n2Cc2ccccn2)cc1	-6	/	/	/	/	/	/
CCS(=O)(=O)c1ccc(O)c(NC(=O)/C=C/c2ccccc2)c1	13*	7	-4	7	30	0	0
O=C1C(=O)N(CCS(=O)(=O)c2ccccc2)c2ccc(Cl)cc21	-7	-20	-21	22	13	/	/
CCCCCn1c(=O)[nH]c2cc(C(=O)NCCc3ccc(OC)c(OC)c3)ccc2c1=O	-3	-18	-8	5	16	/	/
CC1CCCC(NC(=O)CCN2C(=O)COc3ccccc32)C1C (configuration not stated)	-4	/	/	/	/	/	/
COc1ccc2[nH]c(=O)c(CNc3ccc(C)cc3C)cc2c1	14*	-25	1	-15	46	5	0
O=[N+]([O-])c1c(Nc2ccccc2O)cc(Cl)c2nonc12	40*	/	/	22	/	41*	0
CC[C@]12c3[nH]c4cc(-c5ccco5)ccc4c3CCN1C(=O)[C@@H](CC(=O)NCCN1CCOCC1)C[C@@H]2C(=O)N1CCN(C(=O)C2CC2)CC1	-4	-19	-12	/	-1	/	/
Cc1ccc(NC(=O)CSc2nnnn2C)cc1S(=O)(=O)N1CCCCC1	-6	/	/	/	/	/	/
Cn1nccc1C(=O)NC1CCCc2c1cnn2-c1ccc(C(C)(C)C)cc1 (configuration not stated)	109*	22	56*	13	49*	122*	0
OCCCNc1ncnc2c1ncn2[C@H]1CN(Cc2ccco2)C[C@@H](CO)O1	-9	/	/	/	/	/	/
SMILES	GalR3 antag	OX1R antag-1	CHO parental Ca	GPR7 antag	OX1R antag-2	GalR3 conf	HEK-CNG parental
O=C(NC1CCCCC1)c1ccc(S(=O)(=O)NCc2cccnc2)cc1	-5	-12	-11	-10	6	/	/
O=c1c(Cl)c(NCC2CCCO2)cnn1C12CC3CC(CC(C3)C1)C2 (configuration not stated)	15*	-16	8	-16	12	33*	0
CC(c1ccc(Cl)cc1)n1c(-c2ccc3ccccc3n2)n[nH]c1=S (configuration not stated)	13*	-11	18	-2	17	7	1
C=CCCC1CN(Cc2ccc(OC)cc2)S(=O)(=O)c2c(cccc2Sc2ccc(OC)c(OC)c2)O1 (configuration not stated)	-5	/	/	/	/	/	/
CCOc1ccccc1C1NC(=O)c2ccccc2N1 (configuration not stated)	13*	/	/	/	/	13*	1.4*
O=C(NC1CCc2ccccc21)c1cc(COc2cncc(Cl)c2)on1 (configuration not stated)	-2	-19	-6	2	24	/	/
Cc1cc(OCC(=O)Nc2ccncc2)c(C)cc1Br	77*	14	58*	19	28	117*	0
COc1ccc(-c2ccc(C(=O)NCc3ccncc3)c3occc23)c(C)c1	90*	/	/	/	/	103*	0
CCNc1nc(C)nc2c1oc1ccccc12	-7	-13	-14	-1	12	/	/
COC(=O)C1=C(C)N(Cc2cccc(C(F)(F)F)c2)C(=NCc2ccc(C(F)(F)F)cc2)NC1c1cccc(C(F)(F)F)c1 (configuration not stated)	0	/	/	/	/	/	/
CSc1ncccc1C(=O)OCC(=O)N(C)c1c(N)n(Cc2ccccc2)c(=O)[nH]c1=O	-4	-26	-12	/	11	/	/
Cc1ccnc(Nc2nc(-c3sc(C)nc3C)cs2)c1	32*	-34	-25	/	30	36*	0
O=C(CSc1nnc(-c2ccc(Cl)cc2)n1Cc1ccco1)Nc1ccc2c(c1)OCCO2	-1	-2	-4	4	22	/	/
COc1ccc(-c2cc([C@H]3[C@@H]4C=CCC[C@@]4(C)C(=O)N3Cc3ccccc3)ccc2F)cc1OC	20*	-59	-35	/	25	12	1
O=C(COC(=O)C12CC3CC(CC(O)(C3)C1)C2)Nc1cccc(Br)c1	3	/	/	/	/	/	/
CC(C)(C)OC(=O)n1cc(/C=N/NC(=O)c2ccco2)c2ccccc21	-5	-10	2	-7	5	/	/

Screens: PubChem, The Scripps Research Institute Molecular Screening Center
